This is an account of results in ChEMBL document CHEMBL4041524, “Synthesis and Characterization of a Novel γ-Aminobutyric Acid Type A (GABAA) Receptor Ligand That Combines Outstanding Metabolic Stability, Pharmacokinetics, and Anxiolytic Efficacy” (J Med Chem, 2016).

What is called EC50 is the concentration giving half of the maximal effect. In general, half-life refers to the time in which the quantity being followed falls by half. High values mean slow decline, low ones rapid decline. By Cmax is commonly meant the maximum level reached in the sampled fluid or tissue.

Data set [1] can be described thus: Total plasma concentration in Sprague-Dawley rat at 10 mg/kg, po measured after 60 mins by LC-MS/MS analysis. The format is ADME, organism-based. Put shortly:
(§1)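 Sprague-Dawley rats (n = 3 per time point) were given 10 mg/kg p.o. Total plasma concentrations were taken at 15, 30, 60 and 120 min. Brain levels of the dosed ligand and of the carboxylic acid metabolite were taken at 60 or 120 min.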

The nature of data set [2]: Drug uptake in Sprague-Dawley rat brain at 10 mg/kg, po measured after 60 mins by LC-MS/MS analysis. The format is ADME, organism-based. The following applies: read-out: Drug uptake. A digest of the protocol:
as §1

The target of data set [3] is GABA-A receptor; alpha-2/beta-3/gamma-2 (Homo sapiens) (UniProt P18507+P28472+P47869). The data set can be described thus: Modulation of recombinant GABA alpha2beta3gamma2 receptor (unknown origin) expressed in Xenopus laevis oocytes assessed as change in GABA-induced EC(3 to 6) current at 100 nM by two-electrode voltage clamp assay. The format is cell-based. A digest of the protocol: (§2)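 Xenopus laevis oocytes expressing α1, α2, α3 or α5 β3γ2 GABAARs were recorded by two-electrode voltage clamp. Modulation of the GABA EC3-6 current (taken as 100%) was tested at 100 nM, 1 μM and 10 μM in the same cells. Values are mean ± SEM, n = 3–4.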
(In general: Two-electrode voltage clamp holds a large cell at a set potential and records current.)

In data set [4] the target is T1, GABA-A receptor; alpha-1/beta-3/gamma-2 (Homo sapiens) (UniProt P14867+P18507+P28472). The data set is described as follows: Modulation of recombinant GABA alpha1beta3gamma2 receptor (unknown origin) expressed in Xenopus laevis oocytes assessed as change in GABA-induced EC(3 to 6) current at 1 uM by two-electrode voltage clamp assay. The class given is cell-based. A digest of the protocol:
as §2

In data set [5] the target is T1, GABA-A receptor; alpha-1/beta-3/gamma-2 (Homo sapiens). The data set is described as follows: Modulation of recombinant GABA alpha1beta3gamma2 receptor (unknown origin) expressed in Xenopus laevis oocytes assessed as change in GABA-induced EC(3 to 6) current at 10 uM by two-electrode voltage clamp assay. The class given is cell-based. A digest of the protocol:
as §2

The target in data set [6] is GABA-A receptor; alpha-5/beta-3/gamma-2 (Homo sapiens) (UniProt P18507+P28472+P31644). The data set can be described thus: Modulation of recombinant GABA alpha5beta3gamma2 receptor (unknown origin) expressed in Xenopus laevis oocytes assessed as change in GABA-induced EC(3 to 6) current at 10 uM by two-electrode voltage clamp assay. The class given is cell-based. Put shortly: as §2

The target in data set [7] is T2, GABA-A receptor; alpha-1/beta-3/gamma-2 (Homo sapiens, UniProt P14867+P18507+P28472).
T2 sequence (P14867 whole entry): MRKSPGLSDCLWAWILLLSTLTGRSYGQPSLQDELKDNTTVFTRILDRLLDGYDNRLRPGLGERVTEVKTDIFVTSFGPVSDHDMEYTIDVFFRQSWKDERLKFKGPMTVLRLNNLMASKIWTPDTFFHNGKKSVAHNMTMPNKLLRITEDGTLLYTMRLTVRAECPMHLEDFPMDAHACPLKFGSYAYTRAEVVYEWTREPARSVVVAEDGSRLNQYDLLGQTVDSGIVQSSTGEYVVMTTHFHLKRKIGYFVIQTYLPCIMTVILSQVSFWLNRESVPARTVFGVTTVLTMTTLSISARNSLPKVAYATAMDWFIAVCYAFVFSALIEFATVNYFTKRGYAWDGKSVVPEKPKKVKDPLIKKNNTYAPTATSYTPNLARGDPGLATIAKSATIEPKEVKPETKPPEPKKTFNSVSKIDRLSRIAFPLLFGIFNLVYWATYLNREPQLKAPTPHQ
T2 sequence (P18507 whole entry): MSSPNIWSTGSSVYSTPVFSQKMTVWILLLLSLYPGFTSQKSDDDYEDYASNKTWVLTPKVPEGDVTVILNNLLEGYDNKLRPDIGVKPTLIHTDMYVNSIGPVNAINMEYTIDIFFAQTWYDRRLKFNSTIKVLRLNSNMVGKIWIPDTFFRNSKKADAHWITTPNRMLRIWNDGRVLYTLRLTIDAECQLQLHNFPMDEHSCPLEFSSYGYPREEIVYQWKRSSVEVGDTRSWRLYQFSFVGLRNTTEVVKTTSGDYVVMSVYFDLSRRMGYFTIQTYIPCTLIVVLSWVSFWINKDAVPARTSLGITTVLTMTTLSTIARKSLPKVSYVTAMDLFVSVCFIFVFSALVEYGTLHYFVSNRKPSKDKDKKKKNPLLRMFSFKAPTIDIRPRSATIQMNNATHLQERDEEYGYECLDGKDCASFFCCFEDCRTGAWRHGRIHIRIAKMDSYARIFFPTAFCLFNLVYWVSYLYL
T2 sequence (P28472 whole entry): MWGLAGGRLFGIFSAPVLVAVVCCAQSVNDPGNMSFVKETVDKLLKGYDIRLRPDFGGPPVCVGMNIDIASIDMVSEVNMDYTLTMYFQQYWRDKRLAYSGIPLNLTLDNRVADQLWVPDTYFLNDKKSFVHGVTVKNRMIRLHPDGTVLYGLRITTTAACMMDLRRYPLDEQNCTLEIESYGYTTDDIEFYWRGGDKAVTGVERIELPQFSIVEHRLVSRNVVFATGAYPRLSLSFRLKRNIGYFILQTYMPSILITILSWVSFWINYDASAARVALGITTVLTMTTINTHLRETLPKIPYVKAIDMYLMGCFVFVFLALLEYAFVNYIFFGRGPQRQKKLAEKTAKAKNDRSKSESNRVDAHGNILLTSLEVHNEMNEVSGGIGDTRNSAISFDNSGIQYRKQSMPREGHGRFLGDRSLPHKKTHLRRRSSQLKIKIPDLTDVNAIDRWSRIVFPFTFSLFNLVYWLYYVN
The data set is described as follows: Modulation of recombinant human GABA alpha1beta3gamma2 receptor expressed in HEK293 cells assessed as change in GABA-induced current at -80 mV holding potential preincubated for 3 mins followed by co-administration of GABA by electrophysiology method. The format is cell-based.

Data set [8] can be described thus: Half life in femoral artery/vein cannulated Sprague-Dawley rat at 1 mg/kg, iv administered […] as single dose by LC-MS/MS analysis. The format is ADME, organism-based. The conditions noted are these: in vivo. Put shortly:
(§3)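 Male Sprague-Dawley rats (n = 3 per time point) were dosed 1 mg/kg i.v. or 10 mg/kg i.p. Plasma concentrations were measured at set time points. Clearance, Vdss and T½ came from the i.v. arm, and AUC, Cmax and Tmax from the i.p. arm.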

Data set [9] can be described thus: Cmax in femoral artery/vein cannulated Sprague-Dawley rat at 10 mg/kg, ip administered […] as single dose by LC-MS/MS analysis. The conditions noted are these: in vivo. The class given is ADME, organism-based. Also on record: dose 10 mg/kg, route intraperitoneal. A digest of the protocol:
as §3

Data set [10] concerns Rattus norvegicus. The data set is described as follows: Anxiolytic like activity in water-deprived Sprague-Dawley rat assessed as increase in water drinking time during punished period at 20 mg/kg, po administered 30 mins prior to testing by Vogel conflict test relative to control. The class given is functional. Put shortly: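 Water-deprived male Sprague-Dawley rats (n = 6–8) drank during unpunished and punished periods, with licking suppressed by mild shock in punished periods. Compounds were given 30 min before testing. Analysis was ANOVA with Dunnett's test.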

Data set [11] addresses T1, GABA-A receptor; alpha-1/beta-3/gamma-2 (Homo sapiens). The data set is described as follows: Modulation of recombinant GABA alpha1beta3gamma2 receptor (unknown origin) expressed in Xenopus laevis oocytes assessed as change in GABA-induced EC(3 to 6) current by two-electrode voltage clamp assay. The format is cell-based. A digest of the protocol: as §2

Consider `C#Cc1ccc2c(c1)C(c1ccccn1)=NCc1c(-c3cnco3)ncn1-2`, for which the concentration at 1 h was determined as 3.91 µM in [1] and 3.64 µM in data set [2]. Further, the Activity in [3] was 100%; in data set [4] it was 155%; in data set [5], 232%; in data set [6], 246%; in data set [10], 330%; in [11] it was “Dose-dependent effect”. In addition, the EC50 in [7] is 489 nM. Also, the half-life in data set [8] is 1.4 h. Moreover, the highest level in data set [9] (Cmax) was 3.09 µM.
